TDP2 absorb: blocks human TDP2 phosphodiesterase activity. O95551. recombinant TDP2, T5PNP hydrolysis, p-nitrophenol absorbance 415 nm. inhibition, % at 12.8 µM. hit rate 0.34% among 370,000. AID 720702;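 active means inhibition above the mean of all tested compounds plus 3 SD, set per campaign, cut at about 25% in these data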;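 further: 0% = DMSO with enzyme and 100% = buffer with substrate but no TDP2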
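Assay system: recombinant human TDP2 / Reagent: T5PNP substrate at 5 mM, a TopII-DNA adduct mimic / Measured by: epi absorbance from released p-nitrophenol / Evaluation: % inhibition relative to enzyme-containing and enzyme-free wells / Control set: enzyme-free and DMSO wells / Replicates: each compound tested once, singlicate / Schedule: enzyme reaction with compound for 2 h at 37 °C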
GSTO1 counter: GSTO1 inhibition, counter-screen for RBBP9 inhibitors | P78417 | recombinant GSTO1, activity-based probe fluorescence polarization | inhibition, % at 5.96 µM | hit rate 1.1% among 300,000 | AID 1974;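 active means inhibition above the campaign mean inhibition plus 3 SD, cut at about 35% in these data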;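 further: 0% = GSTO1-1 with DMSO and 100% = wells lacking GSTO1-1 enzyme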
Apaf1 inhib: inhibitors of human Apaf-1 apoptosome; reconstituted apoptosome caspase-3 activity, DEVD-Rh110 fluorescence; AID 489030; O14727; hit rate 0.71% among 330,000; inhibition, % at 20 µM; active means inhibition of at least 40% at 20 µM;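 further: plate controls were DMSO wells for no effect and DEVD-CHO caspase inhibitor wells for full effect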
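System: reconstituted apoptosome with Apaf-1, cytochrome c, caspase-9, procaspase-3, dATP; Signal: Rh110 fluorescence intensity; Schedule: 30 min compound preincubation, 50 min activation, room temperature; Reagent: cytochrome c trigger plus (Z-DEVD)2-Rh110 caspase-3 substrate.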
PAD4 FP inh: inhibitors of human PAD4; hit rate 0.41% among 330,000; recombinant PAD4, RCA probe fluorescence polarization; inhibition, % at 6.36 µM; Q9UM07; AID 485272;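 active means percent inhibition above a cutoff equal to the mean of all tested compounds plus 3 SD, cut at about 15% in these data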;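 further: 0% = PAD4 with RCA probe and DMSO and 100% = probe without PAD4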
JMJD2C inh: inhibitors of human GASC-1 (JMJD2C) demethylase. GST-JMJD2C(1-420) H3K9me3 demethylation, DELFIA europium. inhibition, % at 2.35 µM. hit rate 0.069% among 330,000. AID 2099;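 active means more than half of a compound's replicate wells show inhibition beyond 50%, single wells judged on their own value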;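 further: signal counts dimethyl H3K9 product captured on neutravidin plate; 0% = median of DMSO wells and 100% = 0.3 times that DMSO median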
SUMO HTRF inh: blocks human SUMOylation mediated by UBC9; HTRF SUMOylation assay, SAE1/SAE2 + UBC9, in vitro; inhibition, % at 35 µM; hit rate 0.36% among 290,000; AID 2006; in the data active means inhibition above about 50%, passing the limit was not always enough
GSTO1 confirm: GSTO1 (human) inhibition, confirmation; hit rate 54% among 2,400; inhibition, % at 5.96 µM; recombinant GSTO1, probe fluorescence polarization; shares compounds with GSTO1 counter;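 active means inhibition above the primary screen's cutoff, its mean inhibition plus 3 SD, cut at about 35% in these data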;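 further: loss of polarization as inhibitors block binding of rhodamine sulfonate ester activity probe; 0% = GSTO1 with DMSO and 100% = wells lacking GSTO1 enzyme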
PAD4 confirm: PAD4 (human) inhibition, confirmed; shares compounds with PAD4 FP inh; recombinant PAD4, RCA probe fluorescence polarization; inhibition, % at 6.36 µM; hit rate 28% among 1,200;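 active means mean inhibition across replicates above the hit cutoff set by the earlier primary screen, cut at about 15% in these data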;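 further: inhibitors block active-site labeling by the probe so polarization falls; 0% = PAD4 with probe and DMSO and 100% = probe without PAD4 enzyme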
Apaf-1 inh conf2: confirmation of Apaf-1 inhibitors; shares compounds with Apaf1 inhib; reconstituted apoptosome, caspase-3 DEVD-Rh110 fluorescence; inhibition, % at 20 µM; hit rate 25% among 1,800; AID 504614;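 active means mean inhibition of at least 40% at 20 µM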;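 further: plate controls were DMSO wells for no effect and DEVD-CHO caspase inhibitor control wells for full effect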
Rh110 quench: interferes with Rh110 fluorescence, flagging false Apaf-1 inhibitors. shares compounds with Apaf1 inhib. AID 504615. 1,800 tested, under 10 active. Rh110 fluorescence interference, quenched caspase reaction. activation (fluorescence interference), % at 20 µM;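 active means signal rise of 40% or more at 20 µM, treated as a fluorescence artifact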
Fluor interf inh: shows fluorescence interference in the Apaf-1 inhibitor assay format; shares compounds with Apaf1 inhib; fluorescence interference counterscreen, Apaf-1 assay format; IC50, µM; 460 tested, under 10 active; AID 588538; call rule not given here
Numbers without * were called inactive. Rows were chosen to be rich in hits. Some 1.6% of all compounds tested hit in one or more screens of this group.

Results for O=S1(=O)c2ccc(N3CCCC3)cc2Oc2ccccc2CN1Cc1cn(Cc2ccccc2C(F)(F)F)nn1 ?
TDP2 absorb: 12

Results for CCOc1cc(/C=C2/C(=O)N(c3ccccc3)N=C2C)ccc1OC(=O)c1cccs1 ?
GSTO1 counter: 66*; Apaf1 inhib: 69*; PAD4 FP inh: 54*; JMJD2C inh: 1; SUMO HTRF inh: 32; GSTO1 confirm: 4; PAD4 confirm: 2; Apaf-1 inh conf2: 33; Rh110 quench: 4

How did CC1=NN(c2ccc(Cl)cc2)C(=O)C1C(c1cccc(O)c1)c1c(C)[nH]n(-c2ccc(Cl)cc2)c1=O (stereo not drawn) do in these assays?
GSTO1 counter: 66*; Apaf1 inhib: 85*; PAD4 FP inh: 73*; JMJD2C inh: 6; GSTO1 confirm: 56*; PAD4 confirm: -4

How did Cc1cccc(NC2=C(NC(=O)c3ccccc3)C(=O)c3ccccc3C2=O)c1 do in these assays?
TDP2 absorb: -1; GSTO1 counter: 56*; Apaf1 inhib: 73*; PAD4 FP inh: -11; JMJD2C inh: 2; SUMO HTRF inh: -5; GSTO1 confirm: 38*; Apaf-1 inh conf2: 58*; Rh110 quench: 11; Fluor interf inh: >100

What do the screens show for `CSc1nncc(/C(C)=N\Nc2ccccc2)n1`?
TDP2 absorb: -8; GSTO1 counter: 38*; Apaf1 inhib: 70*; PAD4 FP inh: -7; JMJD2C inh: 8; SUMO HTRF inh: -18; GSTO1 confirm: 6; Apaf-1 inh conf2: 8; Rh110 quench: -7

What do the screens show for `COCC(=O)Nc1cc(Cl)ccc1C`?
TDP2 absorb: -11; GSTO1 counter: 4; Apaf1 inhib: 3; PAD4 FP inh: 0; JMJD2C inh: 12; SUMO HTRF inh: 6

How did Cc1ccc(S(=O)(=O)C(C#N)c2nc3ccccc3nc2N2CCCC2)cc1 (stereo not drawn) do in these assays?
TDP2 absorb: 37*; GSTO1 counter: 51*; Apaf1 inhib: 77*; PAD4 FP inh: -11; JMJD2C inh: 4; SUMO HTRF inh: 101; GSTO1 confirm: 13; Apaf-1 inh conf2: 21; Rh110 quench: 6

Results for O=C1c2ccccc2C(=O)c2c1oc(C(F)(F)F)c2C(=O)c1ccccc1 ?
TDP2 absorb: 2; GSTO1 counter: 62*; Apaf1 inhib: 79*; PAD4 FP inh: 2; JMJD2C inh: -1; SUMO HTRF inh: 6; GSTO1 confirm: 71*; Apaf-1 inh conf2: 85*; Rh110 quench: 1; Fluor interf inh: >100

What do the screens show for `O=C1C(Cl)=C(Nc2ccc3cn[nH]c3c2)C(=O)c2ccccc21`?
TDP2 absorb: 4; GSTO1 counter: 83*; PAD4 FP inh: 48*; JMJD2C inh: -7; SUMO HTRF inh: 42; GSTO1 confirm: 90*; PAD4 confirm: 15*

What do the screens show for `CC1=NN(c2ccccc2)C(=O)/C1=C/c1cccc(C)c1`?
TDP2 absorb: 79*; GSTO1 counter: 59*; Apaf1 inhib: 96*; PAD4 FP inh: 56*; JMJD2C inh: -13; SUMO HTRF inh: 34; GSTO1 confirm: 12; PAD4 confirm: 1; Apaf-1 inh conf2: 23; Rh110 quench: -1

How did COc1ccc(N=C2C(=Nc3ccc(OC)cc3)N(c3ccc(OC)cc3)C(=S)N2C)cc1 do in these assays?
GSTO1 counter: 8; Apaf1 inhib: 4; PAD4 FP inh: -3; JMJD2C inh: -2; SUMO HTRF inh: -10

Assay outcomes deposited in PubChem BioAssay by several laboratories.
